Bioassay records deposited in PubChem BioAssay by Sanford-Burnham Center for Chemical Genomics.
Rows were chosen to be rich in hits. Some 1.8% of all compounds tested hit in one or more screens of this group.
Gli-Sufu antag: Gli-Sufu pathway antagonism. inhibition, % at 5 µM. Sufu-KO-LIGHT fibroblasts, Gli luciferase reporter luminescence. hit rate 0.74% among 340,000. AID 588413;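 active = inhibition above about 55%, limit read from the data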;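 note: 0% = DMSO-treated cells and 100% = wells with medium but no cells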
Jurkat NFkB inh: inhibitors of the PMA/ionomycin-induced NF-kB reporter in Jurkat cells; inhibition, % at 4 µM; hit rate 0.53% among 330,000; PMA/ionomycin-induced NF-kB luciferase reporter, luminescence; in the data active = inhibition above about 50%
697 NFkB inh: inhibitors of the PMA/ionomycin-induced NF-kB reporter in 697 B cells; inhibition, % at 4 µM; hit rate 0.33% among 330,000; 697 B-cell NF-kB luciferase reporter, 16 h; in the data active = inhibition above about 35%
Lipid droplet: modulators of hepatic lipid droplet formation | AML12 mouse hepatocytes, oleate lipid droplets, BODIPY imaging | inhibition, % at 6.5 µM | hit rate 0.4% among 240,000 | AID 1656;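 active = lipid droplet intensity inhibited by at least 50%, with more than 500 cells counted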
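Material: mouse AML12 hepatocyte cell line, fixed after treatment; Timing: compound with oleate, overnight; Technique: high-content imaging of BODIPY-stained droplets and DAPI nuclei; Probe or stimulus: oleate, 100 µM final; Dosing: compound at 6.5 µM only.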
TAG inh: triacylglycerol accumulation inhibition. H9c2 cells, Nile Red lipid (TAG) fluorescence; cells loaded with 200 µM oleic acid. inhibition, % at 12.5 µM. hit rate 0.66% among 230,000;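 active = pattern-corrected inhibition of lipid staining of at least 50% with the nuclear-stain viability signal not falling by more than 50%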;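 note: 0% = DMSO wells and 100% = triacsin C control wells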
iPSC survival up: increases survival of single human iPS cells. hit rate 0.044% among 360,000. hiPSC single-cell survival, ATPlite luminescence; 100% = ROCK inhibitor wells, 0% = DMSO. survival enhancement, % at 20 µM; in the data active = survival enhancement above about 18%;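 note: cells exposed to compounds for 16 hours before the ATP read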
H9c2 TAG conf: triacylglycerol accumulation inhibition, confirmation. shares compounds with TAG inh. H9c2 lipid accumulation, Nile Red fluorescence; cells loaded with 200 µM oleic acid. inhibition, % at 12.5 µM. hit rate 71% among 990. AID 651629;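 active = mean inhibition across replicates of 40% or more; inactive = mean inhibition below 40%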;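 note: plate controls were DMSO only wells for no effect and Triacsin C treated wells for full effect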
Active calls of the source: *; x = not tested or not shown.

SMILES	Gli-Sufu antag	Jurkat NFkB inh	697 NFkB inh	Lipid droplet	TAG inh	iPSC survival up	H9c2 TAG conf
Cc1nn(-c2cccc(Cl)c2)c2nc(-c3ccncc3)cc(C(=O)N3CCOCC3)c12	5	-18	23	7	53*	0	53*
COc1ccccc1NC(=O)Nc1nc(C(N)Cc2ccc(C(F)(F)F)cc2)cs1 (stereo not drawn)	x	x	x	x	79*	-4	69*
COc1cc(NC(=O)CCCNC(=O)Cn2cnc3sc(C)c(C)c3c2=O)cc(OC)c1OC	-6	-5	0	-6	x	0	x
O=C(CC1C[C@H](C(=O)N2CCCCC2)[C@@]2(CCc3ccccc3)c3[nH]c4ccccc4c3CCN2C1=O)NCc1cccc(C(F)(F)F)c1 (stereo partly drawn)	1	29	-6	x	91*	-3	88*
CC(=O)Nc1ccc(NC2=C(Cl)C(=O)c3ccccc3C2=O)cc1	-8	-18	-18	-13	x	x	x
COc1cccc(CNC(=O)COC(=O)CCCNC(=O)c2ccc(Cl)cc2)c1	-3	-6	9	x	-7	0	x
CCN1CCN(Cc2ccc(NC(=O)c3cc(NC(=O)c4cncc(-c5cccs5)c4)cc(OC)c3)cc2C(F)(F)F)CC1	4	7	9	x	57*	-4	44*
C=C1c2nc3ccccc3n2C=C(c2ccc(C)cc2)N1c1ccccc1	3	x	x	x	56*	-3	80*
CN(Cc1ccccc1)C(=O)c1ccc(NC(=O)Cc2ccc(NC(=O)C3CCCN(C(=O)C4CC4)C3)cc2)cc1 (stereo not drawn)	-1	x	x	x	-4	0	x
Cc1noc(C)c1C(=O)Nc1cc(Cl)ccc1N1CCOCC1	46	-7	8	x	1	0	x
CC1CCC(C(C)C)C(OC(=O)COC(=O)c2cccn2C)C1 (stereo not drawn)	3	0	1	x	-27	4	x
CC(=O)Nc1ccc(SCC(=O)c2cc(C)n(Cc3cccs3)c2C)cc1	43	-22	-235	x	-20	0	x
CN=c1scc(C)n1/N=C/c1ccc(O)cc1	7	-101	-129	-5	6	-3	x
CCN1CCc2c(sc(NC(=O)c3ccc(S(=O)(=O)N(C)c4ccccc4)cc3)c2C(=O)NC)C1	17	6	11	-1	14	0	x
Cc1ccc(Oc2ccc(S(=O)(=O)N3CCOCC3)cc2C(N)=O)c(-n2nc3ccccc3n2)c1	0	23	-32	x	50*	0	46*
COc1cc(NC(=O)c2cc3cccc(OC)c3o2)cc(C(=O)Nc2cccc(C(F)(F)F)c2)c1	28	22	13	12	55*	0	69*
O=c1oc2ccccc2cc1-c1ccc(O)cc1	-59	-64	-107	1	6	1	x
CC1CCC(NC(=O)COC(=O)c2cccnc2Cl)CC1 (stereo not drawn)	-7	1	16	x	1	-1	x
CCCCCc1cc(=O)oc2c(C(CCN(CC)CC)c3cc(OC)c(OC)c(OC)c3)c(OC)cc(OC)c12 (stereo not drawn)	2	25	7	23	114*	-4	97*
CC1(C)Cc2cccc(OCC(=O)Nc3ccc(OCC(N)=O)cc3)c2O1	3	-7	4	-15	66*	0	-18
Cn1nnnc1Sc1ncnc2scc(-c3ccc(-c4ccccc4)cc3)c12	5	1	6	x	59*	-3	36
O=C(Nc1ccccc1)c1ccccc1NS(=O)(=O)c1ccc(Cl)s1	-22	18	3	-48	0	8	x
COc1ccc2c(c1)[nH]c1c(=O)n(/N=C/C3C(C)C=C(C)CC3C)c(=O)[nH]c12 (stereo not drawn)	-2	16	14	8	85*	0	20
CCOC(=O)C1CCCN(C(=O)CCNS(=O)(=O)c2cc(Br)cnc2N)C1 (stereo not drawn)	7	-12	12	6	x	0	x
CN(C)c1ccc(CN2CCC(C(=O)NC(c3ccc(F)cc3)c3ccc4ccccc4n3)CC2)cc1 (stereo not drawn)	x	x	x	x	56*	-3	38
SMILES	Gli-Sufu antag	Jurkat NFkB inh	697 NFkB inh	Lipid droplet	TAG inh	iPSC survival up	H9c2 TAG conf
CCN=C1S/C(=C\c2ccc(N3CCOCC3)cc2C)C(=O)N1CC	-32	47	2	-5	-7	-1	x
Cc1ccc(Nc2nc(N)nc(CN3CCCCCC3)n2)c(C)c1	1	5	-5	-5	x	3	x
CCOC(=O)c1[nH]c(C)c(C(=O)OC(C)C(=O)Nc2ncc(Cl)cc2Cl)c1C (stereo not drawn)	6	29	5	x	57*	-1	39
COc1cc(NC(=O)Nc2nc(C(N)Cc3ccc(C(F)(F)F)cc3)cs2)cc(OC)c1OC (stereo not drawn)	x	x	x	x	87*	-5	99*
Cc1ccc(NC(=O)CSc2nc3ccc(Nc4nc(N5CCOCC5)nc(N5CCOCC5)n4)cc3s2)cc1	14	1	-16	39	84*	0	86*
O=C(c1ccc(Br)c(S(=O)(=O)N2CCOCC2)c1)N1CCN(C/C=C/c2ccccc2)CC1	2	x	x	x	-3	0	x
